# pEC50: −log10 of the molar value. Activity calls are given as the source filed them. The rule behind the calls is not given here.
# Assays:
# [1] = target: T1, Free fatty acid receptor 1 (Homo sapiens, UniProt O14842); assay: Agonist activity at human FFA1 transfected in 1321N1 cells under serum-free condition up to 1 hr by dynamic mass redistribution optical biosensor assay; assay type: functional, cell-based
# Outline: (§1)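 hFFA1-transfected 1321N1 cells were exposed to a range of agonist concentrations. Label-free dynamic mass redistribution was tracked over time as the resonant wavelength shift (pm), a read-out of receptor activation. pEC50 was taken from concentration-response curves of this signal.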
# [2] = target: T1, Free fatty acid receptor 1; assay: Agonist activity at human FFA1 transfected in 1321N1 cells assessed as calcium mobilization by microplate assay relative to 10 uM TUG-20; assay type: functional, cell-based
# Outline: (§2)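 Calcium mobilization in hFFA1-expressing cells was measured as full concentration-response curves and reported as pEC50. Efficacy is % of the response to 10 μM of the reference agonist.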
# [3] = target: T2, Peroxisome proliferator-activated receptor gamma (Homo sapiens) (UniProt P37231); assay: Transactivation of human PPARgamma ligand binding domain transfected in mouse embryo fibroblasts at 100 uM after 18 hrs analyzed by photinus and renilla luciferase activity by luminometry relative to 1 uM rosiglitazone
# T2 sequence (whole entry): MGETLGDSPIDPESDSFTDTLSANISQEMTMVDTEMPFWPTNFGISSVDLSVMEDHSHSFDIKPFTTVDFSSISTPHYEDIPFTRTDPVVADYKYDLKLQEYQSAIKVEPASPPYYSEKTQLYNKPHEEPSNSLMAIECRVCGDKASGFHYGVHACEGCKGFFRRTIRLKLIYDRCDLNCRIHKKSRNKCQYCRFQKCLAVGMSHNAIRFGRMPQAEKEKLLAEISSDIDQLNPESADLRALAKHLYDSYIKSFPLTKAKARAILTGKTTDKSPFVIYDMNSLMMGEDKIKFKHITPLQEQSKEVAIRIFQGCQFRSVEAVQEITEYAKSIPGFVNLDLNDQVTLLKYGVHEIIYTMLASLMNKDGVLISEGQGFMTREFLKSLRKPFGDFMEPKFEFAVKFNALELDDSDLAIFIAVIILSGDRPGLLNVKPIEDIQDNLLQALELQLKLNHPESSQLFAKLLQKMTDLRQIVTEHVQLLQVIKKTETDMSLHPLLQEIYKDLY
# [4] = target: T2, Peroxisome proliferator-activated receptor gamma (Homo sapiens); assay: Transactivation of human PPARgamma ligand binding domain transfected in mouse embryo fibroblasts assessed as renilla luciferase activity at 1 uM after 18 hrs by luminometry relative to 1 uM rosiglitazone
# Homo sapiens = species on record: Homo sapiens; assay: Selectivity for human FFA1 over human PPARgamma
# [5] = Induction of 12 mM glucose-stimulated insulin secretion in rat INS-1E cells at 10 uM after 1 hr by radioimmunoassay; assay type: functional
# INS-1E = assay: Induction of 2.8 mM glucose-stimulated insulin secretion in rat INS-1E cells at 10 uM after 1 hr by radioimmunoassay; assay type: functional, cell-based
# [6] = target: Free fatty acid receptor 2 (Homo sapiens) (UniProt O15552); assay: Agonist activity at human GPR43 in HEK293 cells
# Free fatty acid receptor 2 (Homo sapiens), sequence (O15552 whole entry, looked up): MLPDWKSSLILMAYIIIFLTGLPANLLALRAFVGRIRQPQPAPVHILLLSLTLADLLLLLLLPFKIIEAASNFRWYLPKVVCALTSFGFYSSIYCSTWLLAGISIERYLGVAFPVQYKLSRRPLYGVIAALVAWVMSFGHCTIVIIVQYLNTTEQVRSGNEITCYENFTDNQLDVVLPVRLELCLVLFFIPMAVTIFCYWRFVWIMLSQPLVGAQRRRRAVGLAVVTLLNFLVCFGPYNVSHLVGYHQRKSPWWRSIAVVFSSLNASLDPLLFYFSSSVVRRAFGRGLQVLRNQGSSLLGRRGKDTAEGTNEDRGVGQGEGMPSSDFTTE
# [7] = target: Free fatty acid receptor 3 (Homo sapiens) (UniProt O14843); assay: Agonist activity at human GPR41 in HEK293 cells
# Free fatty acid receptor 3 (Homo sapiens), sequence (O14843 whole entry, looked up): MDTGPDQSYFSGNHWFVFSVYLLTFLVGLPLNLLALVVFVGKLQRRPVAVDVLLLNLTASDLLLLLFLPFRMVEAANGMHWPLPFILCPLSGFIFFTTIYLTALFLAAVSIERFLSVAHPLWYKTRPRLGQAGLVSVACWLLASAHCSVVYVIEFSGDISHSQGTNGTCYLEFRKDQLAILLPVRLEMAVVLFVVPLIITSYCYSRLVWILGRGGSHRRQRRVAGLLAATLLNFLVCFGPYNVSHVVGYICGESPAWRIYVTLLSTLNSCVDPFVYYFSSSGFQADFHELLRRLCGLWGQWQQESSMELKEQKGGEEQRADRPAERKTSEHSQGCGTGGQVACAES
# [8] = target: T1, Free fatty acid receptor 1; assay: Agonist activity at human FFA1 transfected in 1321N1 cells assessed as calcium mobilization by microplate assay; assay type: functional, cell-based; outline: as §2
# [9] = target: T2, Peroxisome proliferator-activated receptor gamma (Homo sapiens); assay: Transactivation of human PPARgamma ligand binding domain transfected in mouse embryo fibroblasts assessed as renilla luciferase activity at 10 uM by luminometry relative to 1 uM rosiglitazone
# [10] = Cytotoxicity in mouse embryo fibroblasts at 100 uM; assay type: cell-based; conditions: fibroblast
# [11] = target: T1, Free fatty acid receptor 1; assay: Agonist activity at human FFA1 transfected in 1321N1 cells assessed as calcium mobilization by microplate assay in presence of 0.05 % bovine serum albumin; assay type: functional, cell-based
# Outline: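 Calcium-response assay at hFFA1, with 0.05% BSA added to the assay because the compound dissolves poorly.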
# [12] = target: T1, Free fatty acid receptor 1; assay: Agonist activity at human FFA1 transfected in 1321N1 cells assessed as calcium mobilization by microplate assay in presence of 0.5 % bovine serum albumin; assay type: functional, cell-based
# [13] = target: T1, Free fatty acid receptor 1; assay: Agonist activity at human FFA1 transfected in 1321N1 cells under serum-free condition after 1 hr by dose response curve/dynamic mass redistribution optical biosensor assay; assay type: functional, cell-based; outline: as §1
# T1 sequence (O14842 whole entry): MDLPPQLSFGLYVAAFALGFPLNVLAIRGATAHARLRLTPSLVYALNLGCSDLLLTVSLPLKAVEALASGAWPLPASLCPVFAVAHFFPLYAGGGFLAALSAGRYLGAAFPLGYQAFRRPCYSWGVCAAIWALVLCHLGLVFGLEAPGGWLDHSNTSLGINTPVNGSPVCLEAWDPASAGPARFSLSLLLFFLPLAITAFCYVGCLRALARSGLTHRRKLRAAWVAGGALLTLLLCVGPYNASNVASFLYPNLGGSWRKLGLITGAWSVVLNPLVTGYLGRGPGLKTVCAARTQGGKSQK
Activity [1],Efficacy [2],Activity [3],Activity [4],fold change (FC) (Homo sapiens),Activity [6],Activity [7],pEC50 [8],Activity [9],pEC50 [11],pEC50 [12],pEC50 [13],SMILES,Activity [5],Activity (INS-1E),Activity [10]
Active,114%,86%,inactive,> 100,inactive,inactive,,,,,,Cc1ccccc1-c1cccc(CNc2ccc(CCC(=O)O)cc2)c1,55%,inactive,
,97%,,inactive,> 100,inactive,inactive,5.97,15%,,,,O=C(O)CCc1ccc(NCc2ccccc2-c2ccccc2)cc1,,,Toxic
,112%,37%,inactive,> 100,inactive,inactive,7.30,,7.09,6.25,6.58,Cc1ccccc1-c1cccc(COc2ccc(CCC(=O)O)cc2)c1,,,
